High-throughput results (PubChem)
Vif imaging = HIV Vif inhibition; HEK293T cells, Vif self-association by quenched fluorescence, imaging, 24 h; inhibition, % at 7.49 µM; 340,000 compounds, 0.35% hits; in the data active = inhibition above about 50%, passing the limit was not always enough
SMARCA2 act = activators of SMARCA2 function | 370,000 compounds, 1% hits | MG213 cells, MMTV-luciferase reporter, dexamethasone, overnight | activation, % at 9.1 µM; in the data active = activation above about 7.8%;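 note: 0% = vehicle wells and 100% = reference activator wells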
SR-BI DiI-HDL act = activators of SR-BI mediated HDL lipid uptake; CHO ldlA[mSR-BI] cells, DiI-HDL uptake fluorescence, 3 h; 100 = double the neutral-control signal; activation, % at 12.5 µM; 320,000 compounds, 0.096% hits; AID 504775;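 active = mean replicate activation of at least 60% and every replicate at or above 60%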;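 note: 0% = median plate neutral-control signal and 100% = twice that signal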
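Assay system: CHO ldlA[mSR-BI] cells, LDL receptor-null, SR-BI overexpressing; medium: Ham's F12 with 0.5% BSA, HEPES 25 mM, pH 7.4; also added: DiI-HDL 10 µg/mL; timing: 3 h uptake period with compound, 37 °C; signal: DiI fluorescence, bottom read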
SR-BI HDL uptake = mouse SR-BI HDL lipid transfer inhibition; Q61009; ldlA[mSR-BI] CHO cells, DiI-HDL uptake fluorescence, 3 h; inhibition, % at 12.5 µM; 320,000 compounds, 0.96% hits; AID 488896;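 active = mean replicate inhibition of at least 70% and a set share of replicates each scoring 70 or more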;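 note: 0% = median of neutral control wells and 100% = median of positive control wells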
Target sequence (Q61009 whole entry, looked up): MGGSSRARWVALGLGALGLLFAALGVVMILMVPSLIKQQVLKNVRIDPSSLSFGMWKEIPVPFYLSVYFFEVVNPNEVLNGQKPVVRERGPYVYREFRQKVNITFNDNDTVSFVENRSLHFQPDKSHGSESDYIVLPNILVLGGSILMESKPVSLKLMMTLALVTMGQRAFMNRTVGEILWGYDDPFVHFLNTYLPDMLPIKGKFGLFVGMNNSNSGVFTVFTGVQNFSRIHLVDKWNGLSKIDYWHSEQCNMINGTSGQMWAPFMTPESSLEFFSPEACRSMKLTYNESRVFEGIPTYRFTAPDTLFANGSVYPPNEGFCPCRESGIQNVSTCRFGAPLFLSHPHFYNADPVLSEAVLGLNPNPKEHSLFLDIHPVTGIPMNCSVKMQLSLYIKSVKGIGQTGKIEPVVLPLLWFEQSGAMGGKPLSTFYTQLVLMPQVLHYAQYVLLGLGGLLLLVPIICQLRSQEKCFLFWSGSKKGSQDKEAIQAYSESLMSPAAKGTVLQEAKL
H9c2 TAG inh = reduces triacylglycerol accumulation in H9c2 cells | Nile Red lipid (TAG) fluorescence; cells loaded with 200 µM oleic acid | inhibition, % at 12.5 µM | 230,000 compounds, 0.66% hits | AID 651582;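 active = pattern-corrected inhibition of lipid staining of at least 50% with the nuclear-stain viability signal not falling by more than 50%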;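 note: 0% = DMSO wells and 100% = triacsin C control wells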
Numbers without * were called inactive; i = inactive; · = no result shown; + = active, no number. Shown are actives, neighbours in structure and some others; about 2.5% of the full set was active somewhere.

SMILES	Vif imaging	SMARCA2 act	SR-BI DiI-HDL act	SR-BI HDL uptake	H9c2 TAG inh
COc1ccc(N2CCN(C(=O)CSc3nnc(-c4cccnc4)n3-c3ccc(F)cc3)CC2)cc1	-5	7.9*	-8	8	·
CCOc1cc(NC(=O)c2ccccc2OC)c(OCC)cc1NC(=O)c1ccccc1	-2	-2	-34	34	·
CC(C)(C)S(=O)(=O)c1cnc2c(-c3ccc(Cl)cc3)cnn2c1N	1	4	-20	20	-2
COc1ccccc1NC(=O)Nc1nc(CC(=O)Nc2ccc(N(C)C)cc2)cs1	16	3	-91	91*	5
O=C1S/C(=C/c2ccc(N3CCOCC3)o2)C(=O)N1Cc1c(F)cccc1Cl	+	2	-35	35	·
CC(=O)Nc1ccc(Nc2cc(C)nc3c(-c4ccc(Cl)cc4)cnn23)cc1	18	-2	-12	12	·
C[C@@H]1C=CCCO[C@]12C(=O)N(Cc1ccccc1C(F)(F)F)c1ccccc12	·	-5	·	·	·
N#CC(C(=O)NCCc1ccccc1)c1nc2ccccc2nc1N1CCCCC1 (stereo unspecified)	10	0	-18	18	-4
COc1cc(Cl)cc(/C=N\NC(=O)c2ccc3c(c2)OCO3)c1O	·	-5	·	·	144
Cc1c(NC(=O)c2cc3nc(-c4ccc(Cl)cc4)cc(C(F)(F)F)n3n2)c(=O)n(-c2ccccc2)n1C	17	5	-70	70*	3
COc1ccc(Br)c(C(=O)Nc2cccc(S(=O)(=O)N3CCOCC3)c2)c1	-3	-2	-47	47	10
CCc1c(-c2ccc(F)cc2F)ncn1CCc1ccccc1OC	·	4	·	·	·
N#C/C(=C\c1ccncc1)c1nc2ccccc2o1	0	0	·	·	2
COc1cccc(CNC(=O)Nc2cccs2)c1	-5	2	·	·	-2
C[C@H]1CCC(=O)N([C@H](CN=[N+]=[N-])Cc2ccccc2)CC1	59*	0	26	-26	-26
NC(=O)c1ncn([C@@H]2O[C@H](C(=O)N3CCN(Cc4ccccn4)CC3)[C@@H](O)[C@H]2O)n1	·	2	·	·	·
CCCCn1nc2cc(C(=O)NC3CCc4ccccc43)ccc2c1OCC (stereo unspecified)	-1	0	-77	77*	34
CCCCN(C(=O)c1cc(-c2ccncc2)nc2ccccc12)c1c(N)n(CC(C)C)c(=O)[nH]c1=O	-6	7.9*	19	-19	-2
O=C(NNC(=O)c1cc(Cl)ccc1O)c1cccc(S(=O)(=O)N2CCOCC2)c1	-6	0	-107	107*	-5
Cc1noc(C)c1COc1ccc(C(=O)NNC(=O)c2ccccc2O)cc1	0	-1	-95	95*	-4
Brc1cc2c(cc1C1OCCCO1)OCO2	4	-6	-15	15	6
C=CCNc1sc(C(=O)c2ccccc2)c(N)c1C#N	0	-1	3	-3	-4
N#Cc1ccc(CSc2nnc(-c3cccs3)n2-c2ccccc2)cc1	55*	0	-27	27	-22
Cc1cc(C)c(NC(=O)CSc2nc3ccc(NC(=O)CSc4nnnn4-c4ccccc4)cc3s2)c(C)c1	4	0	-77	77*	·
COc1ccc(Br)cc1C(=O)Nc1ccc(N2CCCC2)cc1	143*	-3	-78	78*	·
SMILES	Vif imaging	SMARCA2 act	SR-BI DiI-HDL act	SR-BI HDL uptake	H9c2 TAG inh
COCCCN(C(C)=O)c1nc(-c2ccc(OC)cc2)cs1	22	-3	-78	78*	·
COc1cccc(C(=O)NNC2=C(C(=O)C(F)(F)F)CCC2)c1	-6	3	-113	113*	4
Cc1ccc(S(=O)(=O)c2ccc([N+](=O)[O-])o2)cc1	90*	-12	-17	17	77*
O=C(NNC(=O)C1CCN(S(=O)(=O)c2ccccc2C(F)(F)F)CC1)c1ccccc1O	-2	-2	-100	100*	-20
CCCN1C(=O)c2[nH]nc(-c3ccccc3)c2C1c1ccc(Br)cc1 (stereo unspecified)	·	-3	·	·	·
NC(=S)NN=C1CCCCC12CCCC2	0	2	-75	75*	12
COC(CNC(=O)c1ccc2nc(-c3ccccc3)c(-c3ccccc3)nc2c1)OC	0	-3	-80	80*	14
COc1ccc(OC)c(S(=O)(=O)N2CCCC(C(=O)NCc3cccnc3)C2)c1 (stereo unspecified)	60*	-3	·	·	·
O=CNC1c2ccccc2CCc2ccccc21	61*	-3	-5	5	6
Nc1nc(N)nc(-c2cc(F)ccc2O)n1	1	7.9*	15	-15	2
CCOC(=O)/C=c1\s/c(=C\c2c(OCC)ccc3ccccc23)c(=O)n1CC(=O)NCC1CCCO1 (stereo unspecified)	-2	0	-91	91*	15
COc1ccc(-c2ccc(CCC(=O)O)n2NC(N)=O)cc1	·	-2	·	·	2
COc1cc(C#Cc2c(-c3cncn3C)n(C)c3ccc(Br)cc23)cc(OC)c1	-6	-2	39	-39	48
CCC(C)C(=O)Nc1nc(C)c(-c2csc(Nc3cc(Cl)ccc3OC)n2)s1 (stereo unspecified)	-5	3	-72	72*	-9
O=C(N/N=C/c1ccc([N+](=O)[O-])cc1)c1cnccn1	·	-3	·	·	·
COC(=O)C1CN(Cc2cn(Cc3ccc(C)cc3)nn2)CCS(=O)(=O)N1Cc1ccc(OC)cc1 (stereo unspecified)	·	-4	·	·	·
CC(C)c1ccc(/C=N/NC(=O)c2ccc(-n3cnnn3)cc2)cc1	-4	2	-84	84*	-6
Cc1ccc(-c2ccnc(-c3ccc(O)cc3)n2)cc1	-6	6	-16	16	0
COc1ccc(N(C)S(=O)(=O)c2ccc(Cl)c(C(=O)NNC(=O)c3ccccc3O)c2)cc1	-3	1	-79	79*	3
COCCN1C(=O)N(c2cccc(OC)c2)C(=O)C1CC(=O)Nc1ccc(Cl)cc1 (stereo unspecified)	4	-3	-6	6	-2
CCOC(=O)c1ccc2[nH]c(C)c(C)c2c1	-2	7.9*	-9	9	·
COc1ccc([C@H]2C[C@H](n3cc(-c4ccc(F)cc4)nn3)[C@@H](O)CN2Cc2cccs2)cc1	-4	-2	·	·	-8
CCCCCCCCCCCCCCCC[N+](C)(C)CCl	14	-3	-10	10	66*
Cc1ccc(NC(=O)OCCN(C)C(=O)Nc2ccc(C)cc2C)c(C)c1	·	-6	·	·	·
Cc1cc(-c2n[nH]c(=S)n2N=Cc2cccc(OCc3ccccc3)c2)n[nH]1	·	-3	·	·	·
Cc1nnc(NC(=O)Cn2nc(C)c3ccccc3c2=O)s1	70*	-4	11	-11	-18
O=C(N/N=C/c1cc(Br)cc(Br)c1O)c1cccc(N2CCCC2=O)c1	2	-3	-131	132*	10
